Reference: ChEMBL document CHEMBL1144825, “A different molecular mechanism underlying antimicrobial and hemolytic actions of temporins A and L” (J Med Chem, 2008)

Assays:
[1] = system: Escherichia coli; assay: Antimicrobial activity against Escherichia coli D21 after 18 to 20 hrs by micro-broth dilution method; assay type: functional
In short: (§1)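 Microbroth dilution per NCCLS (2001): midlog-phase bacteria at 2 × 10^6 CFU/mL in Mueller-Hinton medium mixed 1:1 with MH broth containing peptide in serial 2-fold dilutions (20% ethanol), range 0.75-24 µM. Incubated 18–20 h at 37 °C; growth read as absorbance at 600 nm. MIC taken as the lowest peptide concentration giving 100% growth inhibition.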

[2] = Toxicity assessed as hemolytic activity in human erythrocytes at 12 uM after 30 mins; assay type: cell-based, Erythrocyte; details: read-out: Activity
In short: (§2)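 Human erythrocyte suspension in 0.9% (w/v) NaCl incubated 30 min at 37 °C with gentle mixing alongside serial 2-fold peptide dilutions (peptide dissolved in 20% ethanol). After centrifugation, supernatant absorbance read at 415 nm. Complete lysis reference obtained by suspending erythrocytes in distilled water.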

[3] = system: Staphylococcus epidermidis; assay: Antimicrobial activity against Staphylococcus epidermidis ATCC 12228 after 18 to 20 hrs by micro-broth dilution method; assay type: functional; in short: as §1
[4] = Antimicrobial activity against […] faecalis ATCC 29212 after 18 to 20 hrs by microbroth dilution method; assay type: functional; in short: as §1
[5] = system: Streptococcus pyogenes; assay: Antimicrobial activity against Streptococcus pyrogenes ATCC 21547 after 18 to 20 hrs by micro-broth dilution method; assay type: functional; in short: as §1
[6] = system: Staphylococcus capitis; assay: Antimicrobial activity against Staphylococcus capitis after 18 to 20 hrs by micro-broth dilution method; assay type: functional; in short: as §1
[7] = system: Priestia megaterium; assay: Antimicrobial activity against Bacillus megaterium Bm11 after 18 to 20 hrs by micro-broth dilution method; assay type: functional; in short: as §1
[8] = Toxicity assessed as hemolytic activity in human erythrocytes at 6 uM after 30 mins; assay type: cell-based, Erythrocyte; details: read-out: Activity; in short: as §2
[9] = system: Saccharomyces; assay: Antimicrobial activity against Saccharomyces pombe after 18 to 20 hrs by micro-broth dilution method; assay type: functional
In short: (§3)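 Yeasts tested by NCCLS (2001) microbroth dilution in Winge medium: cells mixed 1:1 with medium containing peptide in serial 2-fold dilutions (20% ethanol), range 0.75-24 µM. Incubated 18–20 h at 30 °C; absorbance read at 600 nm. MIC defined as the peptide concentration giving 100% growth inhibition.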

[10] = system: Staphylococcus aureus; assay: Antimicrobial activity against Staphylococcus aureus Cowan 1 after 18 to 20 hrs by micro-broth dilution method; assay type: functional; in short: as §1
[11] = Toxicity assessed as hemolytic activity in human erythrocytes at 24 uM after 30 mins; assay type: cell-based, Erythrocyte; details: read-out: Activity; in short: as §2
[12] = system: Yersinia pseudotuberculosis; assay: Antimicrobial activity against Yersinia pseudotuberculosis YP3 after 18 to 20 hrs by micro-broth dilution method; assay type: functional
In short: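 Microbroth dilution per NCCLS (2001). Mid-log bacteria at 2 × 10^6 CFU/mL in Mueller-Hinton broth are mixed 1:1 with MH broth holding serial 2-fold peptide dilutions in 20% ethanol, range 0.75-24 µM. Plates are incubated 18–20 h at 37 °C and growth is read as A600. MIC is the lowest concentration giving 100% growth inhibition.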

[13] = system: Pseudomonas syringae; assay: Antimicrobial activity against Pseudomonas syringae pv tabaci after 18 to 20 hrs by micro-broth dilution method; assay type: functional; in short: as §1
[14] = Toxicity assessed as hemolytic activity in human erythrocytes at 3 uM after 30 mins; assay type: cell-based, Erythrocyte; details: read-out: Activity; in short: as §2
[15] = system: Saccharomyces cerevisiae; assay: Antimicrobial activity against Saccharomyces cerevisiae after 18 to 20 hrs by micro-broth dilution method; assay type: functional; in short: as §3
[16] = system: Pseudomonas aeruginosa; assay: Antimicrobial activity against Pseudomonas aeruginosa ATCC 15692 after 18 to 20 hrs by microbroth dilution method; assay type: functional; in short: as §1
[17] = system: Candida albicans; assay: Antimicrobial activity against Candida albicans ATCC 10231 after 18 to 20 hrs by micro-broth dilution method; assay type: functional; in short: as §3
[18] = system: Staphylococcus aureus; assay: Antimicrobial activity against Staphylococcus aureus ATCC 25923 after 18 to 20 hrs by micro-broth dilution method; assay type: functional; in short: as §1

Substance | MIC [1] | hemolysis at 0.5 h, 12 µM [2] | MIC [3] | MIC [4] | MIC [5] | MIC [6] | MIC [7] | hemolysis at 0.5 h, 6 µM [8] | MIC [9] | MIC [10] | hemolysis at 0.5 h, 24 µM [11] | MIC [12] | MIC [13] | hemolysis at 0.5 h, 3 µM [14] | MIC [15] | MIC [16] | MIC [17] | MIC [18]
H-FLPLIGRVLSGIL-NH2 [TEMPORIN A] | > 24 µM | 6% | 3 µM | 12 µM | 12 µM | 1.5 µM | 1.5 µM | 4.5% | 3 µM | 1.5 µM | 28% | 12 µM | > 24 µM | 3% | 6 µM | > 24 µM | 12 µM | 3 µM
H-FLQLIGRVLSGIL-NH2 [GLN-TA, TEMPORIN A] | > 24 µM | 70% | 1.5 µM | 6 µM | 6 µM | 1.5 µM | 0.75 µM | 18% | 3 µM | 1.5 µM | 92% | 6 µM | > 24 µM | 9% | 6 µM | > 24 µM | 6 µM | 1.5 µM
H-FVQWFSKFLGRIL-NH2 [TEMPORIN L] | 12 µM | 92% | 3 µM | 6 µM | 6 µM | 1.5 µM | 1.5 µM | 48% | 6 µM | 3 µM | 94% | 3 µM | 6 µM | 13% | 6 µM | 24 µM | 12 µM | 3 µM
H-FVPWFSKFLGRIL-NH2 | 12 µM | 42% | 1.5 µM | 6 µM | 6 µM | 1.5 µM | 1.5 µM | 10% | 3 µM | 1.5 µM | 92% | 3 µM | 6 µM | 6% | 6 µM | 24 µM | 6 µM | 3 µM
